Experimental data reported in ChEMBL document CHEMBL4038284, “Synthesis of novel quinoline-based 4,5-dihydro-1H-pyrazoles as potential anticancer, antifungal, antibacterial and antiprotozoal agents” (Eur J Med Chem, 2017).

What was measured:
Format in all cases: functional
SF-539 = test: Growth inhibition of human SF539 cells incubated for 48 hrs by sulforhodamine B assay; details: SF-539, 48 h
Summary of the method: (§1)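 NCI-60 panel cells grown in RPMI-1640 with 5% FBS and 2 mM L-glutamine, preincubated 24 h at 37 °C/5% CO2. Time-zero plates were TCA-fixed at compound addition. DMSO stocks were diluted in medium and tested at five final concentrations (100, 10, 1.0, 0.1, 0.01 µM) for 48 h. Cells were TCA-fixed, stained with SRB and read at 515 nm. GI50 = 50% lower net protein increase versus control.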

SN12C = test: Growth inhibition of human SN12C cells incubated for 48 hrs by sulforhodamine B assay; summary of the method: as §1
NCI-H460 = test: Growth inhibition of human NCI-H460 cells incubated for 48 hrs by sulforhodamine B assay; details: NCI-H460, 48 h
Summary of the method: (§2)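 Five-dose NCI SRB assay at 100, 10, 1.0, 0.1 and 0.01 μM for 48 h at 37 °C, 5% CO2. Medium was RPMI-1640 with 5% FBS and 2 mM glutamine. Time-zero plates were TCA-fixed at compound addition, A515 read after SRB staining. GI50 was solved from [(Ti−Tz)/(C−Tz)]×100 = 50. Values beyond the tested range are given as > or <.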

EKVX = test: Growth inhibition of human EKVX cells incubated for 48 hrs by sulforhodamine B assay
Summary of the method: (§3)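 NCI five-dose SRB assay (100, 10, 1.0, 0.1, 0.01 µM) with 48 h exposure in RPMI-1640 with 5% FBS and 2 mM L-glutamine. Cells fixed with TCA and stained with SRB, read at 515 nm. GI50 is the concentration where [(Ti−Tz)/(C−Tz)]×100 = 50.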

OVCAR-5 = test: Growth inhibition of human OVCAR5 cells incubated for 48 hrs by sulforhodamine B assay; details: OVCAR-5, 48 h
Summary of the method: (§4)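 NCI 60-line screen. Cells in RPMI-1640 with 5% FBS and 2 mM L-glutamine, preincubated 24 h, then time-zero plates TCA-fixed. Compounds from DMSO stocks given at five final concentrations (100, 10, 1.0, 0.1, 0.01 µM) for 48 h at 37 °C, 5% CO2. Cells fixed with 10% TCA, SRB-stained, read at 515 nm. GI50 is the concentration giving 50% lower net protein increase versus control.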

CCRF-CEM = test: Growth inhibition of human CCRF-CEM cells incubated for 48 hrs by sulforhodamine B assay; summary of the method: as §4
COLO 205 = test: Growth inhibition of human COLO205 cells incubated for 48 hrs by sulforhodamine B assay; details: COLO 205, 48 h; summary of the method: as §3
U-251 = test: Growth inhibition of human U251 cells incubated for 48 hrs by sulforhodamine B assay; details: U-251, 48 h; summary of the method: as §1
RXF 393 = test: Growth inhibition of human RXF393 cells incubated for 48 hrs by sulforhodamine B assay; details: RXF 393, 48 h; summary of the method: as §2
TK-10 = test: Growth inhibition of human TK10 cells incubated for 48 hrs by sulforhodamine B assay; details: TK-10, 48 h; summary of the method: as §4
A549 = test: Growth inhibition of human A549/ATCC cells incubated for 48 hrs by sulforhodamine B assay; details: A549, 48 h; summary of the method: as §4
K562 = test: Growth inhibition of human K562 cells incubated for 48 hrs by sulforhodamine B assay; details: K562, 48 h; summary of the method: as §4
HCT-116 = test: Growth inhibition of human HCT116 cells incubated for 48 hrs by sulforhodamine B assay; details: HCT-116, 48 h; summary of the method: as §3
HCT-15 = test: Growth inhibition of human HCT15 cells incubated for 48 hrs by sulforhodamine B assay; details: HCT-15, 48 h; summary of the method: as §4
SK-MEL-5 = test: Growth inhibition of human SK-MEL-5 cells incubated for 48 hrs by sulforhodamine B assay; details: SK-MEL-5, 48 h; summary of the method: as §4
SW-620 = test: Growth inhibition of human SW620 cells incubated for 48 hrs by sulforhodamine B assay; details: SW-620, 48 h; summary of the method: as §1
LOX IMVI = test: Growth inhibition of human LOXIMVI cells incubated for 48 hrs by sulforhodamine B assay; summary of the method: as §2
SK-OV-3 = test: Growth inhibition of human SKOV3 cells incubated for 48 hrs by sulforhodamine B assay; details: SK-OV-3, 48 h; summary of the method: as §4
SR = test: Growth inhibition of human SR cells incubated for 48 hrs by sulforhodamine B assay; summary of the method: as §4
M14 = test: Growth inhibition of human M14 cells incubated for 48 hrs by sulforhodamine B assay; details: M14, 48 h; summary of the method: as §2
NCI-H522 = test: Growth inhibition of human NCI-H522 cells incubated for 48 hrs by sulforhodamine B assay; details: NCI-H522, 48 h; summary of the method: as §4
MCF7 = test: Growth inhibition of human MCF7 cells incubated for 48 hrs by sulforhodamine B assay; details: MCF7, 48 h; summary of the method: as §4
HOP-62 = test: Growth inhibition of human HOP62 cells incubated for 48 hrs by sulforhodamine B assay; details: HOP-62, 48 h; summary of the method: as §3
PC-3 = test: Growth inhibition of human PC3 cells incubated for 48 hrs by sulforhodamine B assay; details: PC-3, 48 h; summary of the method: as §2
MOLT-4 = test: Growth inhibition of human MOLT4 cells incubated for 48 hrs by sulforhodamine B assay; details: MOLT-4, 48 h; summary of the method: as §4
Malme-3M = test: Growth inhibition of human MALME-3M cells incubated for 48 hrs by sulforhodamine B assay; summary of the method: as §2
DU-145 = test: Growth inhibition of human DU145 cells incubated for 48 hrs by sulforhodamine B assay; details: DU-145, 48 h; summary of the method: as §3
UACC-62 = test: Growth inhibition of human UACC62 cells incubated for 48 hrs by sulforhodamine B assay; details: UACC-62, 48 h; summary of the method: as §4
UO-31 = test: Growth inhibition of human UO31 cells incubated for 48 hrs by sulforhodamine B assay; details: UO-31, 48 h; summary of the method: as §1
786-0 = test: Growth inhibition of human 786-0 cells incubated for 48 hrs by sulforhodamine B assay; details: 786-0, 48 h; summary of the method: as §3
SF-268 = test: Growth inhibition of human SF268 cells incubated for 48 hrs by sulforhodamine B assay; details: SF-268, 48 h; summary of the method: as §2
T47D = test: Growth inhibition of human T47D cells incubated for 48 hrs by sulforhodamine B assay; summary of the method: as §1
[1] = read-out: LC50 (the source's name)

## COc1cc(C(=O)/C=C/c2cccc(Nc3ccnc4cc(Cl)ccc34)c2)cc(OC)c1OC
SF-539
  GI50: 1.36 µM
SF-539; [1]
  CC50: 5.27 µM
SN12C
  GI50: 1.16 µM
NCI-H460
  GI50: 1.91 µM
NCI-H460; [1]
  CC50: > 100 µM
EKVX
  GI50: 1.62 µM
OVCAR-5
  GI50: 1.7 µM
OVCAR-5; [1]
  CC50: 6.37 µM
CCRF-CEM
  GI50: 0.36 µM
CCRF-CEM; [1]
  CC50: > 100 µM
COLO 205
  GI50: 1.34 µM
COLO 205; [1]
  CC50: > 100 µM
U-251
  GI50: 0.91 µM
U-251; [1]
  CC50: 5.19 µM
RXF 393
  GI50: 1.08 µM
RXF 393; [1]
  CC50: 5.67 µM
TK-10
  GI50: 1.45 µM
TK-10; [1]
  CC50: 6.11 µM
A549
  GI50: 1.48 µM
  LC50 (concentration giving 50% net cell kill): 11.5 µM
K562
  GI50: 0.4 µM
K562; [1]
  CC50: > 100 µM
HCT-116
  GI50: 0.35 µM
  LC50 (concentration killing 50% of cells): 3.98 µM
HCT-15
  GI50: 0.52 µM
SK-MEL-5
  GI50: 1.38 µM
SK-MEL-5; [1]
  CC50: 5.18 µM
SW-620
  GI50: 0.45 µM
SW-620; [1]
  CC50: > 100 µM
LOX IMVI
  GI50: 0.37 µM
LOX IMVI; [1]
  CC50: 3.95 µM
SK-OV-3
  GI50: 1.94 µM
SK-OV-3; [1]
  CC50: 2.61 µM
SR
  GI50: 0.32 µM
SR; [1]
  CC50: > 100 µM
M14
  GI50: 1.41 µM
NCI-H522
  GI50: 0.59 µM
NCI-H522; [1]
  CC50: 6.23 µM
MCF7
  GI50: 0.61 µM
MCF7; [1]
  CC50: 5.24 µM
HOP-62
  GI50: 0.68 µM
HOP-62; [1]
  CC50: 6.06 µM
PC-3
  GI50: 1.48 µM
PC-3; [1]
  CC50: > 100 µM
MOLT-4
  GI50: 1.79 µM
MOLT-4; [1]
  CC50: > 100 µM
Malme-3M
  GI50: 1.46 µM
Malme-3M; [1]
  CC50: 7.8 µM
DU-145
  GI50: 1.46 µM
UACC-62
  GI50: 1.03 µM
UACC-62; [1]
  CC50: 5.4 µM
UO-31
  GI50: 0.57 µM
UO-31; [1]
  CC50: 4.42 µM
786-0
  GI50: 0.56 µM
  LC50: 4.89 µM
SF-268
  GI50: 1.24 µM
T47D
  GI50: 1.22 µM
T47D; [1]
  CC50: 8.26 µM
